Test results reported in paper PMC9558494 (Angewandte Chemie (International Ed. in English), 2022).

How the values were obtained:
ERAP2 = ERAP2 (Homo sapiens, UniProt Q6P179); assay: ERAP2 activity assay using R-AMC substrate; format: biochemical
[1] = Pharmacokinetics in mouse; format: in vivo, mice
Outline: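 Female mice received a single i.p. dose of 50 mg/kg. Derived parameters were elimination-phase half-life (T1/2 β, min), Cmax (μM), Tmax (min) and AUC extrapolated to infinity (AUC0‑∞, min μM).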

LogD octanol/PBS pH 7.4 = format: physicochemical
Stability in plasma = format: in vitro ADME; conditions: both, human
Microsomal stability = format: in vitro ADME, human; conditions: for half-life at 1 µM: both, human, liver microsomes, pH 7.4; for HLM Cl: human liver microsomes
[2] = system: SIINFEKL OVA-derived antigen presentation in HEK cells; assay: Antigen presentation assay; format: cell-based; conditions: HEK cells where LSIINFEKL is endogenously produced, 24 h
[3] = female, CD-1, mouse, plasma, ip, 50 mg/kg

Chain of ERAP2 (Q6P179 whole entry): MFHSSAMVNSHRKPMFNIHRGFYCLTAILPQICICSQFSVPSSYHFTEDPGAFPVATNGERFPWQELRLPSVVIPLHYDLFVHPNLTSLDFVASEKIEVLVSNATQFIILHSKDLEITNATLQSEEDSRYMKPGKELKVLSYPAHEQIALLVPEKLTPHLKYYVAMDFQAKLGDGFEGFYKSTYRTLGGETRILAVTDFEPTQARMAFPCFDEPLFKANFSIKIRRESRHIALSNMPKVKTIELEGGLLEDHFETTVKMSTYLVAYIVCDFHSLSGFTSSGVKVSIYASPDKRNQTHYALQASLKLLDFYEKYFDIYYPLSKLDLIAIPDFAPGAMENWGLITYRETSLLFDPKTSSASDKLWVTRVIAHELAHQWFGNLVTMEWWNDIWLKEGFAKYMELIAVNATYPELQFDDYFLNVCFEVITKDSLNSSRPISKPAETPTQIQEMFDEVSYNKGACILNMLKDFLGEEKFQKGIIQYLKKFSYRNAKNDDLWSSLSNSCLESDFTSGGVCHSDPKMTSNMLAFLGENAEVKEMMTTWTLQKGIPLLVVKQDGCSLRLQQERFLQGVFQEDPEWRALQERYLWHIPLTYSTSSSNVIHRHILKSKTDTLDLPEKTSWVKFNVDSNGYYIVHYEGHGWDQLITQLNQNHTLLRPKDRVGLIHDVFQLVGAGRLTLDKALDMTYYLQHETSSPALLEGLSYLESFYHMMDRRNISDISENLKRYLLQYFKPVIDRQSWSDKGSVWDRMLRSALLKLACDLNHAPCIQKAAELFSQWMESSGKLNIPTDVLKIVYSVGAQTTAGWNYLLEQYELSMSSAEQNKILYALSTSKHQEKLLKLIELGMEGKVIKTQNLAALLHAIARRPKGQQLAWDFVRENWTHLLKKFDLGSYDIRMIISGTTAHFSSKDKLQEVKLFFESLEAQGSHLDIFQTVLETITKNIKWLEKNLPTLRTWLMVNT

## O=C(NO)[C@@H](Cc1c[nH]c2ccccc12)n1cc(CNS(=O)(=O)c2ccc(-c3ccccc3)s2)nn1 [4 b]
ERAP2; read-out: %inh at 100 μM
  inhibition at 100 µM: 43%
ERAP2; replacement of the phenol group by an indole
  ERAP2 activity in words: complete loss of activity

## O=C(C[C@@H](Cc1ccc2ccccc2c1)n1cc(CNS(=O)(=O)c2ccc(-c3ccccc3)s2)nn1)NO [2 c]
ERAP2
  IC50: 2290 nM

## O=C(NO)[C@H](Cc1ccc(O)cc1)n1cc(CNS(=O)(=O)c2ccc(-c3ccccc3)s2)nn1 [4 a]
ERAP2
  IC50: 760 nM

## COc1ccc(C[C@@H](C(=O)NO)n2cc(CNS(=O)(=O)c3ccc(-c4ccccc4)s3)nn2)cc1 [4 d]
[1]; [3]
  AUC: 12.9 µM·h
  Cmax: 18 µM
[1]; mice, 50 mg kg^−1, i. p.
  tolerability of the dose: tolerated
LogD octanol/PBS pH 7.4
  logD at 2 h: 2.99
Stability in plasma
  half-life at 10 µM: > 6 h
Microsomal stability
  half-life at 1 µM: > 0.667 h
  HLM Cl: 50 µL/min/g
[2]
  effect on SIINFEKL antigen presentation: dose‐dependent effect

## O=C(C[C@@H](Cc1c[nH]c2ccccc12)n1cc(CNS(=O)(=O)c2ccc(-c3ccccc3)s2)nn1)NO [2 b]
ERAP2
  IC50: 12000 nM

## O=C(NO)[C@H](Cc1ccc(Oc2ccccc2)cc1)n1cc(CNS(=O)(=O)c2ccc(-c3ccccn3)s2)nn1 [4 f]
LogD octanol/PBS pH 7.4
  logD at 2 h: 4.11
Stability in plasma
  half-life at 10 µM: > 6 h
[2]
  effect on SIINFEKL antigen presentation: dose‐dependent effect

## COc1ccc(C[C@@H](C(=O)NO)n2cc(CNS(=O)(=O)c3ccc(-c4ccccn4)s3)nn2)cc1 [4 e]
LogD octanol/PBS pH 7.4
  logD at 2 h: 1.81
Stability in plasma
  half-life at 10 µM: > 6 h
Microsomal stability
  half-life at 1 µM: > 0.667 h
  HLM Cl: 21 µL/min/g
